Each block holds one compound with its values, some of them ahead of it.
Experiments:
K562 [1] = assay: Antiproliferative activity against human K562 cells at 10 uM after 48 hrs by trypan blue assay; assay type: functional; settings: K562, 48 h, read-out: GI
K562 [2] = assay: Growth inhibition of human K562 cells after 48 hrs by trypan blue assay; assay type: functional, cell-based; settings: K562, 48 h
MOLT-4 = assay: Growth inhibition of human MOLT4 cells after 48 hrs by SRB assay; assay type: functional; settings: MOLT-4, 48 h
Outline: (§1)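 NCI DTP panel cells grown in RPMI 1640 with 5% FBS and 2 mM L-glutamine, preincubated 24 h, then given five concentrations (10-fold or ½-log dilutions from DMSO stock) for 48 h at 37 °C. Cells fixed with TCA, stained with SRB, absorbance read at 515 nm, with time-zero plates as reference.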

786-0 = assay: Growth inhibition of human 786-0 cells after 48 hrs by SRB assay; assay type: functional; settings: 786-0, 48 h; outline: as §1
OVCAR-5 = assay: Growth inhibition of human OVCAR5 cells after 48 hrs by SRB assay; assay type: functional; settings: OVCAR-5, 48 h; outline: as §1
SNB-75 = assay: Growth inhibition of human SNB75 cells after 48 hrs by SRB assay; assay type: functional; settings: SNB-75, 48 h
Outline: (§2)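 Run by the NCI Developmental Therapeutics Program: cells in RPMI 1640 with 5% FBS and 2 mM L-glutamine, plated at 5000–40,000 cells/well and grown 24 h before dosing. Drug (DMSO stock) given at five concentrations for 48 h at 37 °C, 5% CO2. Adherent cells fixed with cold TCA, stained with 0.4% SRB and read at 515 nm. GI50, TGI and LC50 taken from the time-zero, control and treated absorbances.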

SN12C = assay: Growth inhibition of human SN12C cells after 48 hrs by SRB assay; assay type: functional; outline: as §2
HT-29 = assay: Growth inhibition of human HT-29 cells after 48 hrs by SRB assay; assay type: functional; settings: HT-29, 48 h; outline: as §1
SK-OV-3 = assay: Growth inhibition of human SKOV3 cells after 48 hrs by SRB assay; assay type: functional; settings: SK-OV-3, 48 h; outline: as §2
HCT-116 = assay: Growth inhibition of human HCT116 cells after 48 hrs by SRB assay; assay type: functional; settings: HCT-116, 48 h; outline: as §1
NCI-H522 = assay: Growth inhibition of human NCI-H522 cells after 48 hrs by SRB assay; assay type: functional; settings: NCI-H522, 48 h; outline: as §1
OVCAR-3 = assay: Growth inhibition of human OVCAR3 cells after 48 hrs by SRB assay; assay type: functional; settings: OVCAR-3, 48 h; outline: as §1
RXF 393 = assay: Growth inhibition of human RXF393 cells after 48 hrs by SRB assay; assay type: functional; settings: RXF 393, 48 h; outline: as §1
RPMI-8226 = assay: Growth inhibition of human RPMI8226 cells after 48 hrs by SRB assay; assay type: functional; settings: RPMI-8226, 48 h; outline: as §1
UACC-257 = assay: Growth inhibition of human UACC257 cells after 48 hrs by SRB assay; assay type: functional; settings: UACC-257, 48 h; outline: as §2
SF-539 = assay: Growth inhibition of human SF539 cells after 48 hrs by SRB assay; assay type: functional; settings: SF-539, 48 h; outline: as §1
IGROV-1 = assay: Growth inhibition of human IGROV1 cells after 48 hrs by SRB assay; assay type: functional; settings: IGROV-1, 48 h; outline: as §1
K562 [3] = assay: Growth inhibition of human K562 cells after 48 hrs by SRB assay; assay type: functional; settings: K562, 48 h; outline: as §1
MCF7 = assay: Growth inhibition of human MCF7 cells after 48 hrs by SRB assay; assay type: functional; settings: MCF7, 48 h; outline: as §1
PC-3 = assay: Growth inhibition of human PC3 cells after 48 hrs by SRB assay; assay type: functional; settings: PC-3, 48 h; outline: as §1
HOP-92 = assay: Growth inhibition of human HOP92 cells after 48 hrs by SRB assay; assay type: functional; settings: HOP-92, 48 h; outline: as §1
SF-268 = assay: Growth inhibition of human SF268 cells after 48 hrs by SRB assay; assay type: functional; settings: SF-268, 48 h; outline: as §1
HCT-15 = assay: Growth inhibition of human HCT15 cells after 48 hrs by SRB assay; assay type: functional; settings: HCT-15, 48 h; outline: as §1
HCC 2998 = assay: Growth inhibition of human HCC2998 cells after 48 hrs by SRB assay; assay type: functional; settings: HCC 2998, 48 h; outline: as §1
SK-MEL-5 = assay: Growth inhibition of human SK-MEL-5 cells after 48 hrs by SRB assay; assay type: functional; settings: SK-MEL-5, 48 h; outline: as §2
UACC-62 = assay: Growth inhibition of human UACC62 cells after 48 hrs by SRB assay; assay type: functional; settings: UACC-62, 48 h; outline: as §2
T47D = assay: Growth inhibition of human T47D cells after 48 hrs by SRB assay; assay type: functional; outline: as §2
HOP-62 = assay: Growth inhibition of human HOP62 cells after 48 hrs by SRB assay; assay type: functional; settings: HOP-62, 48 h; outline: as §1
NCI-H226 = assay: Growth inhibition of human NCI-H226 cells after 48 hrs by SRB assay; assay type: functional; settings: NCI-H226, 48 h; outline: as §1
KM12 = assay: Growth inhibition of human KM12 cells after 48 hrs by SRB assay; assay type: functional; settings: KM12, 48 h; outline: as §1
U-251 = assay: Growth inhibition of human U251 cells after 48 hrs by SRB assay; assay type: functional; settings: U-251, 48 h; outline: as §2
A498 = assay: Growth inhibition of human A498 cells after 48 hrs by SRB assay; assay type: functional; settings: A498, 48 h; outline: as §1
MDA-MB-435 = assay: Growth inhibition of human MDA-MB-435 cells after 48 hrs by SRB assay; assay type: functional; settings: MDA-MB-435, 48 h; outline: as §1
ACHN = assay: Growth inhibition of human ACHN cells after 48 hrs by SRB assay; assay type: functional; outline: as §1
NCI-H23 = assay: Growth inhibition of human NCI-H23 cells after 48 hrs by SRB assay; assay type: functional; settings: NCI-H23, 48 h; outline: as §1
CAKI-1 = assay: Growth inhibition of human Caki1 cells after 48 hrs by SRB assay; assay type: functional; settings: CAKI-1, 48 h; outline: as §1
[4] = Growth inhibition of human Hs 578T cells after 48 hrs by SRB assay; assay type: functional; outline: as §1
SNB-19 = assay: Growth inhibition of human SNB19 cells after 48 hrs by SRB assay; assay type: functional; settings: SNB-19, 48 h; outline: as §2
CCRF-CEM = assay: Growth inhibition of human CCRF-CEM cells after 48 hrs by SRB assay; assay type: functional; outline: as §1
A549 = assay: Growth inhibition of human A549 cells after 48 hrs by SRB assay; assay type: functional; settings: A549, 48 h; outline: as §1
TK-10 = assay: Growth inhibition of human TK10 cells after 48 hrs by SRB assay; assay type: functional; settings: TK-10, 48 h; outline: as §2
NCI-H460 = assay: Growth inhibition of human NCI-H460 cells after 48 hrs by SRB assay; assay type: functional; settings: NCI-H460, 48 h; outline: as §1
BT-549 = assay: Growth inhibition of human BT549 cells after 48 hrs by SRB assay; assay type: functional; settings: BT-549, 48 h; outline: as §1
OVCAR-4 = assay: Growth inhibition of human OVCAR4 cells after 48 hrs by SRB assay; assay type: functional; settings: OVCAR-4, 48 h; outline: as §1
SF-295 = assay: Growth inhibition of human SF295 cells after 48 hrs by SRB assay; assay type: functional; settings: SF-295, 48 h; outline: as §1
EKVX = assay: Growth inhibition of human EKVX cells after 48 hrs by SRB assay; assay type: functional; outline: as §1
NCI/ADR-RES = assay: Growth inhibition of human NCI/ADR-RES cells after 48 hrs by SRB assay; assay type: functional; outline: as §1
DU-145 = assay: Growth inhibition of human DU145 cells after 48 hrs by SRB assay; assay type: functional; settings: DU-145, 48 h; outline: as §1
COLO 205 = assay: Growth inhibition of human COLO205 cells after 48 hrs by SRB assay; assay type: functional; settings: COLO 205, 48 h; outline: as §1
MDA-MB-468 = assay: Growth inhibition of human MDA-MB-468 cells after 48 hrs by SRB assay; assay type: functional; settings: MDA-MB-468, 48 h; outline: as §1
SW-620 = assay: Growth inhibition of human SW620 cells after 48 hrs by SRB assay; assay type: functional; settings: SW-620, 48 h; outline: as §2
M14 = assay: Growth inhibition of human M14 cells after 48 hrs by SRB assay; assay type: functional; settings: M14, 48 h; outline: as §1
HL-60 = assay: Growth inhibition of human HL60 cells after 48 hrs by SRB assay; assay type: functional; settings: HL-60, 48 h; outline: as §1
SK-MEL-2 = assay: Growth inhibition of human SK-MEL-2 cells after 48 hrs by SRB assay; assay type: functional; settings: SK-MEL-2, 48 h; outline: as §2
MDA-MB-231 = assay: Growth inhibition of human MDA-MB-231 cells after 48 hrs by SRB assay; assay type: functional; settings: MDA-MB-231, 48 h; outline: as §1
LOX IMVI = assay: Growth inhibition of human LOXIMVI cells after 48 hrs by SRB assay; assay type: functional; outline: as §1
UO-31 = assay: Growth inhibition of human UO31 cells after 48 hrs by SRB assay; assay type: functional; settings: UO-31, 48 h; outline: as §2

Structure (SMILES): NC(=O)c1cc(Br)ccc1NC(=O)/C=C/c1cccc(Cl)c1
inhibition of growth at 10 µM (K562 [1]): 25.5%
IC50 (K562 [2]): > 10000 nM

Structure (SMILES): NC(=O)c1cc(I)ccc1NC(=O)/C=C/c1ccccc1Cl
GI50 (MOLT-4): 1420 nM
GI50 (786-0): 937 nM
GI50 (OVCAR-5): 4020 nM
inhibition of growth at 10 µM (K562 [1]): 74.1%
IC50 (K562 [2]): 1200 nM
GI50 (SNB-75): 1220 nM
GI50 (SN12C): 1550 nM
GI50 (HT-29): 376 nM
GI50 (SK-OV-3): 539 nM
GI50 (HCT-116): 509 nM
GI50 (NCI-H522): 459 nM
GI50 (OVCAR-3): 294 nM
GI50 (RXF 393): 425 nM
GI50 (RPMI-8226): 772 nM
GI50 (UACC-257): 38700 nM
GI50 (SF-539): 444 nM
GI50 (IGROV-1): 352 nM
GI50 (K562 [3]): 370 nM
GI50 (MCF7): 401 nM
GI50 (PC-3): 832 nM
GI50 (HOP-92): 13200 nM
GI50 (SF-268): 778 nM
GI50 (HCT-15): 987 nM
GI50 (HCC 2998): 984 nM
GI50 (SK-MEL-5): 367 nM
GI50 (UACC-62): 388 nM
GI50 (T47D): 19900 nM
GI50 (HOP-62): 2300 nM
GI50 (NCI-H226): 1140 nM
GI50 (KM12): 533 nM
GI50 (U-251): 663 nM
GI50 (A498): 880 nM
GI50 (MDA-MB-435): 234 nM
GI50 (ACHN): 9860 nM
GI50 (NCI-H23): 1390 nM
GI50 (CAKI-1): 637 nM
GI50 [4]: 362 nM
GI50 (SNB-19): 1410 nM
GI50 (CCRF-CEM): 484 nM
GI50 (A549): 1870 nM
GI50 (TK-10): 26700 nM
GI50 (NCI-H460): 479 nM
GI50 (BT-549): 816 nM
GI50 (OVCAR-4): 2370 nM
GI50 (SF-295): 415 nM
GI50 (EKVX): 1000 nM
GI50 (NCI/ADR-RES): 719 nM
GI50 (DU-145): 1280 nM
GI50 (COLO 205): 797 nM
GI50 (MDA-MB-468): 377 nM
GI50 (SW-620): 605 nM
GI50 (M14): 698 nM
GI50 (HL-60): 165 nM
GI50 (SK-MEL-2): 678 nM
GI50 (MDA-MB-231): 1410 nM
GI50 (LOX IMVI): 4210 nM
GI50 (UO-31): 1630 nM

Structure (SMILES): NC(=O)c1cc(Br)ccc1NC(=O)/C=C/c1cccc(Br)c1
inhibition of growth at 10 µM (K562 [1]): 45.9%
IC50 (K562 [2]): > 10000 nM

Structure (SMILES): Cc1ccc(/C=C/C(=O)Nc2ccc(Cl)cc2C(N)=O)cc1
inhibition of growth at 10 µM (K562 [1]): 64%
IC50 (K562 [2]): 6300 nM

The next lines start with results.

IC50 (K562 [2]): 9500 nM
Structure (SMILES): Cc1ccccc1/C=C/C(=O)Nc1ccc(Cl)cc1C(N)=O
inhibition of growth at 10 µM (K562 [1]): 52.2%

IC50 (K562 [2]): > 10000 nM
Structure (SMILES): Cc1ccccc1/C=C/C(=O)Nc1ccc(Br)cc1C(N)=O
inhibition of growth at 10 µM (K562 [1]): 43.2%

Reference: ChEMBL document CHEMBL1795311, “Synthesis, antiproliferative activity, and mechanism of action of a series of 2-{[(2E)-3-phenylprop-2-enoyl]amino}benzamides” (Eur J Med Chem, 2011)
